Test results: ChEMBL document CHEMBL2034843, “3α-Hydroxymasticadienonic acid as an antiproliferative agent that impairs mitochondrial functions” (J Nat Prod, 2012)
pIC50: −log10 of the molar value. Activity calls are given as the source filed them. The calls are words filed in the database; no cut-off is given here.

What was measured:
Rattus norvegicus [1] = organism: Rattus norvegicus; assay: Induction of mitochondrial dysfunction in rat liver mitochondria assessed as apoptosis inducing factor release at 10 uM after 15 mins by Western blot analysis; assay type: functional
Summary of the method: (§1)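 Mitochondria (1 mg protein/mL) held 15 min at 20 °C in standard succinate/rotenone medium with or without Ca2+, then centrifuged 13000g, 10 min, 4 °C. Supernatants concentrated, resolved by SDS-PAGE (15% for cyt c, 10% for AIF) and immunoblotted with mouse anti-cyt c or rabbit anti-AIF.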

Rattus norvegicus [2] = organism: Rattus norvegicus; assay: Induction of mitochondrial dysfunction in rat liver mitochondria assessed as cytochrome c release at 10 uM after 15 mins by Western blot analysis; assay type: functional; summary of the method: as §1
Rattus norvegicus [3] = organism: Rattus norvegicus; assay: Induction of mitochondrial dysfunction in rat liver mitochondria assessed as apoptosis inducing factor release at 100 uM after 15 mins by Western blot analysis; assay type: functional; summary of the method: as §1
Rattus norvegicus [4] = organism: Rattus norvegicus; assay: Hepatoprotective activity in rat liver assessed as inhibition of colloid-osmotic mitochondrial swelling at 100 uM by spectrophotometric analysis in presence of 90 uM Ca2+; settings: Mitochondria
Rattus norvegicus [5] = organism: Rattus norvegicus; assay: Induction of mitochondrial dysfunction in rat liver mitochondria assessed as cytochrome c release at 100 uM after 15 mins by Western blot analysis; assay type: functional; summary of the method: as §1
HepG2 = assay: Cytotoxicity against human HepG2 cells after 72 hrs by trypan blue assay; assay type: functional, cell-based; settings: HepG2, 72 h
Summary of the method: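 Cells seeded at 4 × 10^4 per well, grown 24 h, then given fresh medium with a range of concentrations and kept a further 72 h at 37 °C in 5% CO2. Viability was read by trypan blue count. IC50 is the concentration giving 50% fewer cells than control cultures, as mean ± SD of at least four experiments. HeLa were grown in F-12 with 10% heat-inactivated FCS; A-431 and HepG2 in DMEM with 10% FBS.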

Rattus norvegicus [6] = organism: Rattus norvegicus; assay: Induction of mitochondrial dysfunction in rat liver mitochondria assessed as decrease in mitochondrial redox level at 100 uM after 15 mins by absorption spectrophotometric analysis in presence of 50 uM Ca2+; assay type: functional; set-up: scale not given: the % may be the effect or the level left
Summary of the method: (§2)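 Mitochondrial protein thiol oxidation assayed per Santos et al. after 15 min incubation of rat liver mitochondria (1 mg protein/mL, 20 °C, succinate/rotenone standard medium). Results as % reduced thiols, mean ± SD, four independent experiments.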

Rattus norvegicus [7] = organism: Rattus norvegicus; assay: Induction of mitochondrial dysfunction in rat liver mitochondria assessed as decrease in membrane potential at 1 uM by spectrophotometric analysis in presence of 50 uM Ca2+; assay type: functional; settings: in the assay text read “TPP+-selective electrode” for “spectrophotometric analysis”, TDE = time-dependent effect
Summary of the method: (§3)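 Membrane potential (ΔΨ) derived from TPP+ distribution across the inner membrane, measured with a TPP+-selective electrode. Ca2+ 50 μM where indicated; cyclosporin A 1 μM where indicated.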

Rattus norvegicus [8] = organism: Rattus norvegicus; assay: Induction of mitochondrial dysfunction in rat liver mitochondria assessed as increase in mitochondrial swelling at < 20 uM by spectrophotometric analysis in presence of 70 uM Ca2+; assay type: functional
Summary of the method: (§4)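 Absorbance change at 540 nm of rat liver mitochondrial suspensions (1 mg protein/mL, 20 °C, succinate/rotenone energized, 250 mM sucrose, 10 mM HEPES pH 7.4, 1 mM phosphate); a fall in absorbance taken as swelling. Ca2+ at 50, 70 or 90 μM as specified, or omitted. Runs repeated at least four times.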

Rattus norvegicus [9] = organism: Rattus norvegicus; assay: Induction of mitochondrial bioenergetics dysfunction in rat liver mitochondria assessed as decrease in respiratory control index at 10 uM by using clark electrode; assay type: functional
Summary of the method: (§5)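 Isolated rat liver mitochondria (1 mg protein/mL), 20 °C, sucrose/HEPES pH 7.4 medium with 5 mM succinate plus 1.25 μM rotenone and 1 mM phosphate. O2 uptake followed with a Clark electrode; 300 μM ADP added to start state 3. RCI = V3/V4 (state 3 over state 4 rate). Five experiments.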

Rattus norvegicus [10] = organism: Rattus norvegicus; assay: Hepatoprotective activity in rat liver mitochondria assessed as inhibition of Ca2+-induced mitochondrial swelling at 100 uM by spectrophotometric analysis; assay type: functional; summary of the method: as §4
Rattus norvegicus [11] = organism: Rattus norvegicus; assay: Hepatoprotective activity in rat liver assessed as increase in mitochondrial membrane potential at 100 uM by spectrophotometric analysis in presence of 50 uM Ca2+; assay type: functional; settings: Mitochondria; summary of the method: as §3
Rattus norvegicus [12] = organism: Rattus norvegicus; assay: Hepatoprotective activity in rat liver mitochondria assessed as inhibition of Ca2+-induced mitochondrial swelling at > 20 uM by spectrophotometric analysis; assay type: functional; summary of the method: as §4
Rattus norvegicus [13] = organism: Rattus norvegicus; assay: Induction of mitochondrial dysfunction in rat liver mitochondria assessed as Ca2+ accumulation at 10 uM after 1 to 2 mins by spectrophotometric analysis; assay type: functional
Summary of the method: (§6)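 Ca2+ movements in rat liver mitochondria (1 mg protein/mL, 20 °C, succinate/rotenone medium) exposed to 70 μM Ca2+; Ca2+ in mitochondrial pellets measured by atomic absorption spectroscopy, uptake expressed per mg protein.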

Rattus norvegicus [14] = organism: Rattus norvegicus; assay: Induction of mitochondrial dysfunction in rat liver mitochondria assessed as increase in colloid-osmotic swelling at 10 to 100 uM by spectrophotometric analysis; assay type: functional; summary of the method: as §4
Rattus norvegicus [15] = organism: Rattus norvegicus; assay: Induction of mitochondrial dysfunction in rat liver mitochondria assessed as decrease in membrane potential at 100 uM by spectrophotometric analysis in presence of 1 uM MPT inhibitor cyclosporin A; assay type: functional; summary of the method: as §3
Rattus norvegicus [16] = organism: Rattus norvegicus; assay: Induction of mitochondrial dysfunction in rat liver mitochondria assessed as increase in colloid-osmotic swelling at 10 uM by spectrophotometric analysis in presence of 50 uM Ca2+ and N-ethylmaleimide; assay type: functional
Summary of the method: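 Swelling read as the 540 nm absorbance decrease in succinate-energized rat liver mitochondria (1 mg protein/mL, 20 °C, pH 7.4 sucrose/HEPES medium) with 50 μM Ca2+. Added agents where indicated: 1 μM CsA, 5 μM bongkrekic acid, 1 mM ADP, 2 μM ruthenium red, 10 μM NEM, 1 mM DTE. At least five repeats.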

Rattus norvegicus [17] = organism: Rattus norvegicus; assay: Hepatoprotective activity in rat liver assessed as inhibition of colloid-osmotic mitochondrial swelling at 100 uM by spectrophotometric analysis in presence of 90 uM Ca2+; assay type: functional; settings: Mitochondria; summary of the method: as §4
Rattus norvegicus [18] = organism: Rattus norvegicus; assay: Induction of mitochondrial dysfunction in rat liver mitochondria assessed as apoptosis inducing factor release at 10 uM after 15 mins by Western blot analysis in presence of Ca2+; assay type: functional; summary of the method: as §1
Rattus norvegicus [19] = organism: Rattus norvegicus; assay: Induction of mitochondrial dysfunction in Ca2+-stimulated rat liver mitochondria assessed as decrease in mitochondrial redox level at 10 uM after 15 mins by absorption spectrophotometric analysis in presence of Ca2+ transport inhibitor ruthedium red; assay type: functional; summary of the method: as §2
Rattus norvegicus [20] = organism: Rattus norvegicus; assay: Induction of mitochondrial dysfunction in rat liver mitochondria assessed as increase in colloid-osmotic swelling at 10 uM by spectrophotometric analysis in presence of 50 uM Ca2+; assay type: functional; summary of the method: as §4
Rattus norvegicus [21] = organism: Rattus norvegicus; assay: Induction of mitochondrial dysfunction in rat liver mitochondria assessed as blockage of Ca2+ release at 100 uM by spectrophotometric analysis; assay type: functional; settings: in the assay text read “Ca2+ accumulation” for “Ca2+ release”; summary of the method: as §6
Rattus norvegicus [22] = organism: Rattus norvegicus; assay: Induction of mitochondrial bioenergetics dysfunction in rat liver mitochondria assessed as decrease in respiratory control index at 50 uM by using clark electrode; assay type: functional; summary of the method: as §5
Rattus norvegicus [23] = organism: Rattus norvegicus; assay: Induction of mitochondrial dysfunction in rat liver mitochondria assessed as cytochrome c release at 10 uM after 15 mins by Western blot analysis in presence of Ca2+; assay type: functional; summary of the method: as §1
Rattus norvegicus [24] = organism: Rattus norvegicus; assay: Induction of mitochondrial dysfunction in Ca2+-stimulated rat liver mitochondria assessed as decrease in mitochondrial redox level at 10 uM after 15 mins by absorption spectrophotometric analysis in presence of N-ethylmaleimide; assay type: functional; summary of the method: as §2
Rattus norvegicus [25] = organism: Rattus norvegicus; assay: Induction of mitochondrial dysfunction in rat liver mitochondria assessed as change in membrane potential by spectrophotometric analysis; assay type: functional

Structure (SMILES): C/C(=C/CC[C@H](C)[C@@H]1CC[C@]2(C)C3=CC[C@H]4C(C)(C)[C@H](O)CC[C@]4(C)[C@H]3CC[C@@]12C)C(=O)O
- Activity (Rattus norvegicus [1]): inactive
- Activity (Rattus norvegicus [2]): inactive
- Activity (Rattus norvegicus [3]): inactive
- inhibition (Rattus norvegicus [4]): Active
- Activity (Rattus norvegicus [5]): inactive
- pIC50 (HepG2): 4.70
- Activity (Rattus norvegicus [6]): 25%
- Activity (Rattus norvegicus [7]): tde
- Activity (Rattus norvegicus [8]): Active
- Activity (Rattus norvegicus [9]): Active
- inhibition (Rattus norvegicus [10]): Active
- Activity (Rattus norvegicus [11]): Active
- Activity (Rattus norvegicus [12]): Active
- Activity (Rattus norvegicus [13]): inactive
- Activity (Rattus norvegicus [14]): inactive
- Activity (Rattus norvegicus [15]): Active
- Activity (Rattus norvegicus [16]): inactive
- inhibition (Rattus norvegicus [17]): Active
- Activity (Rattus norvegicus [18]): Active
- Activity (Rattus norvegicus [19]): inactive
- Activity (Rattus norvegicus [20]): Active
- Activity (Rattus norvegicus [21]): Active
- Activity (Rattus norvegicus [22]): Active
- Activity (Rattus norvegicus [23]): Active
- Activity (Rattus norvegicus [24]): inactive
- Activity (Rattus norvegicus [25]): Dose-dependent effect
